Activity calls are given as the source filed them.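 How the source made its calls, unless noted: active means potentiation averaged over duplicate wells exceeding buffer-only control mean by more than 3 SD; inactive means the rest.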

Results on 40 molecules are retold here after PubChem BioAssay.

Potassium voltage-gated channel subfamily KQT member 1 (Homo sapiens), sequence (P51787 whole entry, looked up): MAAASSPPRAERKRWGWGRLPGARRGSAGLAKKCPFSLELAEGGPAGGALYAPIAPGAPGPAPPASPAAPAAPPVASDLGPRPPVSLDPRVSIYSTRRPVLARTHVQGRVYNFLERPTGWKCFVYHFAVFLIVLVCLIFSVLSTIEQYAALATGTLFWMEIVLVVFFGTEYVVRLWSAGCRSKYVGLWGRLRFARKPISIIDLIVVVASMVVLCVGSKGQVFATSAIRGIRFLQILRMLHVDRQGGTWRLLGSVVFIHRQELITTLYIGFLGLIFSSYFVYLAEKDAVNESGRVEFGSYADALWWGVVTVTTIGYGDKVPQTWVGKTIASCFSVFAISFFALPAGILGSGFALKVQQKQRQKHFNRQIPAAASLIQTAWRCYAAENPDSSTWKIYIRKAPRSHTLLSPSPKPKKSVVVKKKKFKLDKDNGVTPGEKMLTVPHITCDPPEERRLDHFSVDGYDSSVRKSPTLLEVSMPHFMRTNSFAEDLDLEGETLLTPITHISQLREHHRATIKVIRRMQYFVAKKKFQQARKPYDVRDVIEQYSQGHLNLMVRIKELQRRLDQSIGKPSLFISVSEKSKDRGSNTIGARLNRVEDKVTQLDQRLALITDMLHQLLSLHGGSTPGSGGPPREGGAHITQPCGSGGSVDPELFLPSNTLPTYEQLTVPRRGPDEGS

Test system in the first experiment: not listed separately
Description: thallium flux activation in parental CHO cells, counter-screen for KCNQ1 potentiator project (AID 493006;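 active means duplicate-averaged activation above buffer control mean plus 5 SD of those controls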;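 on activation: fluorescence ratio of max minus min over baseline after K+ and Tl+ depolarization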). The following applies: parental CHO-K1 cells, FluxOR thallium flux, at 10 µM; active compounds read high. The essentials:
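Material: untransfected host CHO-K1 cells with FluxOR thallium dye. Timing: overnight 37 °C plating, 90 min RT dye, 20 min compound. Detection: kinetic FluxOR fluorescence, 10 s baseline, 110 s after stimulus. Read-out basis: max-minus-min fluorescence over baseline, percent of buffer-to-R-L3 span. Replicates: duplicate wells per compound, percent values averaged.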
On the technique in general: Counterscreens check selectivity or assay interference.
With `O=C(COC(=O)CNC(=O)c1ccc(Cl)cc1Cl)Nc1cccc(S(=O)(=O)N2CCCC2)c1`, the result was inactive.

In the case of `CCC(NC(=O)CCc1nnc(-c2cc(C)on2)o1)C12CC3CC(CC(C3)C1)C2` (stereo not given), the outcome was inactive.

As to `O=C(NC(=S)Nc1ccccc1)c1ccc(Br)o1`, the result was inactive.

Consider `Fc1ccc(-c2csc(=S)[nH]2)cc1`, for which the activation was 416% (active).

Turning to `Cc1cc(C)cc(-n2ccnc2SCC(=O)Nc2nccs2)c1`, the outcome was inactive.

Take `CCOC(=O)C1=C(O)c2ccccc2C(=O)/C1=C\c1ccc(CC)cc1`: the activation is 177% (active).

In the case of `CNC(=S)N/N=C/c1cc(Br)cc(Br)c1O`, the activation was 168% (active).

Consider `Cc1cc(Br)ccc1OCC(=O)NNC(=O)c1cnccn1`, for which the result was inactive.

For the molecule `CCOC(=O)c1nnn(CC(=O)Nc2cc(Cl)ccc2C)c1C(=O)OCC`, the activation is 164% (active).

`C1=Nc2ccccc2CN1c1ccccc1`: the outcome was inactive.

Regarding `COc1cccc(N=Nc2ccc(O)c3ncccc23)c1`, the activation is 166% (active).

Regarding `Cc1ccccc1CC(=O)NC1CCN(Cc2ccccc2)CC1`, the result was inactive.

`CC(=O)NC(C1C(=O)CC(C)(C)CC1=O)(C(F)(F)F)C(F)(F)F`: the outcome was inactive.

For the molecule `Cc1cc(C)nc(CCNC(=O)c2cc(COc3ccccc3)on2)n1`, the result was inactive.

`CC(C)(C)c1ccc(Oc2ccc(N)cn2)cc1`: the activation is 260% (active).

On to `O=[N+]([O-])c1cc(C(F)(F)F)ccc1Oc1cccnc1[N+](=O)[O-]`, for which the result was inactive.

As to `N=C1S/C(=C\c2ccco2)C(=O)N1c1nccs1`, the activation is 138% (active).

As to `COc1ccc(Cl)cc1NC(=O)/C=C\C(=O)O`, the outcome was inactive.

Consider `C[C@@H](NC(=O)OC(C)(C)C)c1nnc(S(=O)(=O)Cc2ccccc2)o1`, for which the outcome was inactive.

For `Cc1sc2nc(CN3CCOCC3)[nH]c(=S)c2c1C`, the activation is 312% (active).

As to `C/C(=N\NC(=O)c1cc2ccccc2cc1O)c1ccc(C)o1`, the activation was 238% (active).

On to `Cc1nc(NC(=S)NC(=O)c2cccs2)ccc1Br`, for which the activation is 148% (active).

Consider `CCOc1ccc(S(=O)(=O)Nc2cc(OC)ccc2OC)cc1`, for which the result was inactive.

`Cn1c(SCc2ccc(C#N)cc2Cl)nc2ccccc21`: the outcome was inactive.

For `Cc1ccc(CN2CCN(/N=C/C(Br)=C\c3ccccc3)CC2)cc1`, the outcome was inactive.

As to `CCOc1ccc(NC(=O)CN(C)C(=O)C2CCN(c3ncnc4sc(C)c(C)c34)CC2)cc1OCC`, the outcome was inactive.

Take `O=c1c(O)c(-c2cccs2)oc2ccc(Cl)cc12`: the activation was 570% (active).

In the case of `COc1ccc(C(=O)CC(=O)C(=O)Nc2ccccc2C(F)(F)F)cc1`, the outcome was inactive.

Take `O=C(NN=C1c2ccccc2-c2ccccc21)c1cccc(Br)c1`: the activation was 196% (active).

On to `O=C(NC(=S)NC1CCCc2ccccc21)c1ccco1` (stereo not given), for which the activation was 188% (active).

Turning to `COC(=O)COc1ccc(-c2ccccc2)cc1C=O`, the activation is 179% (active).

Regarding `CC(=O)c1c(C)[nH]c(C(=O)Nc2cccc(C(F)(F)F)c2)c1C`, the outcome was inactive.

For `CSc1nccc(-c2nn(-c3ccc(C)cc3)ccc2=O)n1`, the outcome was inactive.

For the molecule `COc1ccc2nc(N=Nc3ccc(O)c4ccccc34)sc2c1`, the activation was 210% (active).

Turning to `S=c1[nH]c(-c2ccccc2)cn1/N=C/c1cccc2ccccc12`, the activation is 174% (active).

For `O=C(C1CCN(Cc2ccccc2)CC1)N1CCN(C/C=C/c2ccccc2)CC1`, the outcome was inactive.

With `C=CCn1c(=S)[nH]c2nc3c(cc2c1=O)CCCC3`, the result was inactive.

`COc1ccc(-c2nnc(Nc3nc4c(OC)cccc4s3)o2)cc1`: the activation was 468% (active).

With `Cc1nc(NCCc2cnc[nH]2)c2oc3ccccc3c2n1`, the outcome was inactive.

In the case of `Cc1ccc(C)c(NC(=S)NNC(=O)c2csc3c2CCC(C)C3)c1` (stereo not given), the activation was 242% (active).

The next experiment concerns the target Potassium voltage-gated channel subfamily KQT member 1 (Homo sapiens) (UniProt P51787). Description: KCNQ1 potassium channel potentiators, confirmation, FluxOR thallium flux, CHO cells, duplicates (AID 493007).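 On outcome: cells depolarized by a potassium plus thallium sulfate stimulus after compound.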 The following applies: KCNQ1 cell line, FluxOR thallium flux fluorescence, at 10 µM; active compounds read high, % of reference activator effect, buffer zero. The essentials: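 Test system – KCNQ1-expressing CHO cell line · Incubation – FluxOR dye loading 90 min, compound exposure 20 min, room temperature · Detection – FluxOR Tl+ flux fluorescence, 10 s baseline plus 110 s recording · Controls – buffer-only wells as 0% and R-L3 activator as 100%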
Take `O=C(COC(=O)CNC(=O)c1ccc(Cl)cc1Cl)Nc1cccc(S(=O)(=O)N2CCCC2)c1`: the result was inactive.

`CCC(NC(=O)CCc1nnc(-c2cc(C)on2)o1)C12CC3CC(CC(C3)C1)C2` (stereo not given): the result was inactive.

On to `O=C(NC(=S)Nc1ccccc1)c1ccc(Br)o1`, for which the potentiation was 21.5% (active).

As for `Fc1ccc(-c2csc(=S)[nH]2)cc1`, the potentiation was 120% (active).

For `Cc1cc(C)cc(-n2ccnc2SCC(=O)Nc2nccs2)c1`, the outcome was inactive.

For `CCOC(=O)C1=C(O)c2ccccc2C(=O)/C1=C\c1ccc(CC)cc1`, the potentiation is 114% (active).

On to `CNC(=S)N/N=C/c1cc(Br)cc(Br)c1O`, for which the result was inactive.

Take `Cc1cc(Br)ccc1OCC(=O)NNC(=O)c1cnccn1`: the result was inactive.

As for `CCOC(=O)c1nnn(CC(=O)Nc2cc(Cl)ccc2C)c1C(=O)OCC`, the potentiation is 33% (active).

`C1=Nc2ccccc2CN1c1ccccc1`: the result was inactive.

As for `COc1cccc(N=Nc2ccc(O)c3ncccc23)c1`, the potentiation is 44% (active).

Take `Cc1ccccc1CC(=O)NC1CCN(Cc2ccccc2)CC1`: the outcome was inactive.

As to `CC(=O)NC(C1C(=O)CC(C)(C)CC1=O)(C(F)(F)F)C(F)(F)F`, the result was inactive.

`Cc1cc(C)nc(CCNC(=O)c2cc(COc3ccccc3)on2)n1`: the result was inactive.

As to `CC(C)(C)c1ccc(Oc2ccc(N)cn2)cc1`, the potentiation is 81.5% (active).

On to `O=[N+]([O-])c1cc(C(F)(F)F)ccc1Oc1cccnc1[N+](=O)[O-]`, for which the outcome was inactive.

As for `N=C1S/C(=C\c2ccco2)C(=O)N1c1nccs1`, the result was inactive.

Turning to `COc1ccc(Cl)cc1NC(=O)/C=C\C(=O)O`, the result was inactive.

As for `C[C@@H](NC(=O)OC(C)(C)C)c1nnc(S(=O)(=O)Cc2ccccc2)o1`, the result was inactive.

Consider `Cc1sc2nc(CN3CCOCC3)[nH]c(=S)c2c1C`, for which the potentiation was 69.5% (active).

Turning to `C/C(=N\NC(=O)c1cc2ccccc2cc1O)c1ccc(C)o1`, the potentiation is 114% (active).

Turning to `Cc1nc(NC(=S)NC(=O)c2cccs2)ccc1Br`, the potentiation was 23.5% (active).

On to `CCOc1ccc(S(=O)(=O)Nc2cc(OC)ccc2OC)cc1`, for which the outcome was inactive.

For `Cn1c(SCc2ccc(C#N)cc2Cl)nc2ccccc21`, the outcome was inactive.

For the molecule `Cc1ccc(CN2CCN(/N=C/C(Br)=C\c3ccccc3)CC2)cc1`, the outcome was inactive.

`CCOc1ccc(NC(=O)CN(C)C(=O)C2CCN(c3ncnc4sc(C)c(C)c34)CC2)cc1OCC`: the result was inactive.

As for `O=c1c(O)c(-c2cccs2)oc2ccc(Cl)cc12`, the potentiation was 128% (active).

Consider `COc1ccc(C(=O)CC(=O)C(=O)Nc2ccccc2C(F)(F)F)cc1`, for which the potentiation is 38.5% (active).

On to `O=C(NN=C1c2ccccc2-c2ccccc21)c1cccc(Br)c1`, for which the potentiation is 42.5% (active).

Turning to `O=C(NC(=S)NC1CCCc2ccccc21)c1ccco1` (stereo not given), the potentiation is 122% (active).

Consider `COC(=O)COc1ccc(-c2ccccc2)cc1C=O`, for which the potentiation was 34.5% (active).

In the case of `CC(=O)c1c(C)[nH]c(C(=O)Nc2cccc(C(F)(F)F)c2)c1C`, the outcome was inactive.

Take `CSc1nccc(-c2nn(-c3ccc(C)cc3)ccc2=O)n1`: the result was inactive.

With `COc1ccc2nc(N=Nc3ccc(O)c4ccccc34)sc2c1`, the potentiation is 83.5% (active).

In the case of `S=c1[nH]c(-c2ccccc2)cn1/N=C/c1cccc2ccccc12`, the potentiation is 65.5% (active).

Turning to `O=C(C1CCN(Cc2ccccc2)CC1)N1CCN(C/C=C/c2ccccc2)CC1`, the result was inactive.

Consider `C=CCn1c(=S)[nH]c2nc3c(cc2c1=O)CCCC3`, for which the potentiation is 34% (active).

`COc1ccc(-c2nnc(Nc3nc4c(OC)cccc4s3)o2)cc1`: the potentiation was 164% (active).

As to `Cc1nc(NCCc2cnc[nH]2)c2oc3ccccc3c2n1`, the result was inactive.

Take `Cc1ccc(C)c(NC(=S)NNC(=O)c2csc3c2CCC(C)C3)c1` (stereo not given): the potentiation was 116% (active).
